Data reported in ChEMBL document CHEMBL4616681, “Discovery of 3-Pyridyl Isoindolin-1-one Derivatives as Potent, Selective, and Orally Active Aldosterone Synthase (CYP11B2) Inhibitors” (J Med Chem, 2020).
pIC50: −log10 of the molar value.

Key:
[1] = biological target: T1, Cytochrome P450 11B2, mitochondrial (Homo sapiens, UniProt P19099); assay: Inhibition of human CYP11B2 expressed in human renal leiomyoblastoma cells harboring FDXR/FDX using 1-deoxycorticosterone as substrate by HTRF assay; format: cell-based
T1 sequence (P19099 whole entry): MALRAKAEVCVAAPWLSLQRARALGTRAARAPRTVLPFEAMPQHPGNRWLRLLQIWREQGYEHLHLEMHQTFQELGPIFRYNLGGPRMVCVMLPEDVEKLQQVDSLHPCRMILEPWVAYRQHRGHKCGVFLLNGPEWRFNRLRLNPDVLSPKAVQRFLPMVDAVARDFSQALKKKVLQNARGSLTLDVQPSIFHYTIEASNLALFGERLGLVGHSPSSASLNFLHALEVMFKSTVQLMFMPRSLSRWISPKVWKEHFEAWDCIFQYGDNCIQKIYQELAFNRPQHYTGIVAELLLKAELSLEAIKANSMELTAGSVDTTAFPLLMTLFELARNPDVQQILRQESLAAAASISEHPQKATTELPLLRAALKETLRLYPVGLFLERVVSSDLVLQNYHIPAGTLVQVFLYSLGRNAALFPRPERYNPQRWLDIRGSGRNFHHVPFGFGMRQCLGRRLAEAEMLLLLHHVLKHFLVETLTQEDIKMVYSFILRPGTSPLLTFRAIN
Procedure, shortened: (§1)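 Cells with endogenous FDXR/FDX and no detectable CYP11B activity, stably transfected (CMV promoter, neomycin selection, G-418 400 µg/mL) with CYP11B1 or CYP11B2 of the named species. Assayed in DMEM/F12 with 2.5% charcoal-treated FCS. Substrate 1 µM 11-deoxycorticosterone (B2) or 11-deoxycortisol (B1), 16 hr. Aldosterone or cortisol in supernatant measured by HTRF. IC50 from 4-parameter MMF fit; selectivity factor is the B1/B2 IC50 ratio.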

[2] = biological target: T2, Cytochrome P450 11B1, mitochondrial (Homo sapiens, UniProt P15538); assay: Inhibition of human CYP11B1 expressed in human renal leiomyoblastoma cells harboring FDXR/FDX using 1-deoxycortisol as substrate by HTRF assay; format: ADME, cell-based; procedure, shortened: as §1
T2 sequence (P15538 whole entry): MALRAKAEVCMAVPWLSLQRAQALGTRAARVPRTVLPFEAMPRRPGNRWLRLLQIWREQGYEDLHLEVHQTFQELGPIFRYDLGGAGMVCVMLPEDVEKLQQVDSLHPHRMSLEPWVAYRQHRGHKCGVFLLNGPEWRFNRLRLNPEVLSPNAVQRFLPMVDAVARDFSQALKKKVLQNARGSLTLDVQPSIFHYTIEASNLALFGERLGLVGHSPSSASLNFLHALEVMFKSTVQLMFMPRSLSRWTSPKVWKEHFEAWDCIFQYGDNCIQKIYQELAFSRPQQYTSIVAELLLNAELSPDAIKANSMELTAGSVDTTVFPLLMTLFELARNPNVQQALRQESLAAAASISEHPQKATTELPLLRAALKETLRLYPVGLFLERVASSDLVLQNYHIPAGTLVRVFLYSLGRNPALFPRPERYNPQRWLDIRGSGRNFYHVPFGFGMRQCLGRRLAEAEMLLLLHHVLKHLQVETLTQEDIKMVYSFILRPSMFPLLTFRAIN

[3] = Selectivity ratio of IC50 for human CYP11B1 expressed in human renal leiomyoblastoma cells harboring FDXR/FDX to IC50 for human CYP11B2 expressed in human renal leiomyoblastoma cells harboring FDXR/FDX; format: cell-based; procedure, shortened: as §1
[4] = Intrinsic clearance in human liver microsomes preincubated for 10 mins followed by NADPH regenerating system addition and measured up to 30 mins by LC/MS-MS analysis; format: ADME, Microsome; conditions: read-out: CLH
Procedure, shortened: (§2)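 Liver microsomes at 0.5 mg protein/mL in 100 mM potassium phosphate, pH 7.4. Compound preincubated 10 min at 37 °C. Intrinsic clearance scaled using the well-stirred liver model.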

[5] = Intrinsic clearance in mouse liver microsomes preincubated for 10 mins followed by NADPH regenerating system addition and measured up to 30 mins by LC/MS-MS analysis; format: ADME, Microsome; procedure, shortened: as §2
[6] = Inhibition of cynomolgus monkey CYP11B2 expressed in human G401 cells using 1-deoxycorticosterone as substrate by HTRF assay; format: cell-based, Macaca fascicularis; conditions: g-401; procedure, shortened: as §1
[7] = Selectivity ratio of IC50 for cynomolgus monkey CYP11B1 expressed in human G401 cells to IC50 for cynomolgus monkey CYP11B2 expressed in human G401 cells; format: cell-based; procedure, shortened: as §1
[8] = Intrinsic clearance in rat liver microsomes preincubated for 10 mins followed by NADPH regenerating system addition and measured up to 30 mins by LC/MS-MS analysis; format: ADME, Microsome; procedure, shortened: as §2

| pIC50 [1] | pIC50 [2] | predicted hepatic clearance [4] [mL/min/kg] | predicted hepatic clearance (CLH) [5] [mL/min/kg] | pIC50 [6] | predicted hepatic clearance (CLH) [8] [mL/min/kg] | SMILES | Ratio IC50 [3] | Ratio IC50 [7] |
| --- | --- | --- | --- | --- | --- | --- | --- | --- |
| 6.97 | 5.37 | < 3.5 | 25 | – | – | CC1(C)c2cc(Cl)ccc2C(=O)N1c1cccnc1 | 40 | – |
| 7.23 | – | – | – | 7.85 | – | CC(=O)NCc1cncc(N2C(=O)c3ccc(Cl)cc3C2(C)C)c1 | 47 | 333 |
| 8.40 | – | – | – | 8.70 | – | CC(=O)N1CCC(Oc2cncc(N3C(=O)c4ccc(Cl)cc4C3(C)C)c2)CC1 | 61 | 225 |
| 6.92 | 5.35 | 3.5 | – | – | – | O=C1c2ccc(Cl)cc2C2(CC2)N1c1cccnc1 | 37 | – |
| 7.92 | 6.46 | < 3.5 | < 20.2 | – | – | CCC(=O)N[C@@H]1CCCc2c1cncc2N1C(=O)c2ccc(Cl)cc2[C@@H]1CC | 29 | – |
| 5.95 | < 5.52 | – | – | – | – | O=C1c2ccccc2CN1c1cccnc1 | > 3 | – |
| 8.40 | 7.09 | < 3.5 | < 20.2 | – | – | CC(=O)N[C@@H]1CCCc2c1cncc2N1C(=O)c2ccc(Cl)cc2[C@@H]1C | 20 | – |
| < 5.52 | < 5.52 | – | – | – | – | Cc1ccc(C(=O)Nc2cccnc2)cc1 | – | – |
| 6.91 | 5.90 | 12.2 | 66.5 | – | – | CC1c2cc(Cl)ccc2C(=O)N1c1cccnc1 (stereo not given) | 10 | – |
| 7.40 | 5.75 | < 3.5 | 27 | – | – | CCS(=O)(=O)N[C@@H]1CCCc2c1cncc2N1Cc2cc(Cl)ccc2C1=O | 45 | – |
| < 5.52 | < 5.52 | – | – | – | – | CN(C(=O)c1ccc(Cl)cc1F)c1cccnc1 | – | – |
| 7.96 | – | – | – | 8.15 | – | CC(=O)N1CC[C@@H](Oc2cncc(N3C(=O)c4ccc(Cl)cc4C3(C)C)c2)C1 | 113 | 643 |
| 6.55 | – | – | – | – | – | CCC(=O)NCc1cncc(N2C(=O)c3ccc(Cl)cc3C2(C)C)c1 | 28 | – |
| 7.01 | 5.44 | < 3.5 | < 20.2 | – | – | CC[C@H]1c2cc(Cl)ccc2C(=O)N1c1cncc2c1CCC[C@H]2NC(C)=O | 37 | – |
| 7.36 | 5.63 | < 3.5 | < 20.2 | – | – | CC(=O)N[C@@H]1CCCc2c1cncc2N1Cc2cc(Cl)ccc2C1=O | 53 | – |
| 8.30 | – | – | – | 8.70 | – | CC(=O)N1CCC(c2cncc(N3C(=O)c4ccc(Cl)cc4C3(C)C)c2)CC1 | 77 | 466 |
| 6.92 | 5.48 | 6.6 | 65.9 | – | – | CCC1c2cc(Cl)ccc2C(=O)N1c1cccnc1 (stereo not given) | 28 | – |
| < 5.52 | < 5.52 | – | – | – | – | CN(C(=O)c1ccc(C#N)cc1)c1cccnc1 | – | – |
| 7.48 | – | – | – | 8.00 | – | CC1(C)c2cc(Cl)ccc2C(=O)N1c1cncc(CNS(C)(=O)=O)c1 | 49 | 179 |
| 8.22 | 6.38 | < 3.5 | < 20.2 | – | – | CCC(=O)N[C@@H]1CCCc2c1cncc2N1C(=O)c2ccc(Cl)cc2[C@@H]1C | 69 | – |
| 8.15 | – | – | – | 8.30 | – | CC(=O)N1CC[C@H](Oc2cncc(N3C(=O)c4ccc(Cl)cc4C3(C)C)c2)C1 | 81 | 193 |
| 6.45 | < 4.52 | – | – | – | – | CC(=O)N[C@@H]1CCCc2c1cncc2N1C(=O)c2ccc(Cl)cc2[C@@H]1C1CC1 | > 85 | – |

| pIC50 [1] | pIC50 [2] | predicted hepatic clearance [4] [mL/min/kg] | predicted hepatic clearance (CLH) [5] [mL/min/kg] | pIC50 [6] | predicted hepatic clearance (CLH) [8] [mL/min/kg] | SMILES | Ratio IC50 [3] | Ratio IC50 [7] |
| --- | --- | --- | --- | --- | --- | --- | --- | --- |
| 6.34 | < 5.52 | – | – | – | – | N#Cc1ccc(C(=O)Nc2cccnc2)cc1 | > 7 | – |
| 8.05 | – | – | – | – | – | Cc1cccnc1C(=O)NCc1cncc(N2C(=O)c3ccc(Cl)cc3C2(C)C)c1 | 89 | 191 |
| 6.56 | < 5.52 | – | – | – | – | Cc1cc(Cl)ccc1C(=O)Nc1cccnc1 | > 11 | – |
| 7.00 | 4.64 | – | – | – | – | CC(=O)N[C@@H]1CCCc2c1cncc2N1C(=O)c2ccc(Cl)cc2[C@H]1C1CC1 | 228 | – |
| 8.15 | 6.48 | < 3.5 | < 20.2 | – | – | CC[C@@H]1c2cc(Cl)ccc2C(=O)N1c1cncc2c1CCC[C@H]2NC(C)=O | 48 | – |
| 6.01 | < 5.52 | – | – | – | – | O=C(Nc1cccnc1)c1ccccc1Cl | > 3 | – |
| 7.18 | 5.03 | < 3.5 | 45.6 | – | – | CCC(=O)N[C@@H]1CCCc2c1cncc2N1C(=O)c2ccc(Cl)cc2[C@H]1C | 143 | – |
| 6.38 | < 5.52 | – | – | – | – | O=C(Nc1cccnc1)c1ccc(Cl)cc1 | > 7 | – |
| 6.79 | 4.49 | 9.4 | – | – | – | O=C1c2ccc(Cl)cc2C(C2CC2)N1c1cccnc1 (stereo not given) | 202 | – |
| 6.00 | 5.03 | < 3.5 | < 20.2 | – | – | CS(=O)(=O)N[C@@H]1CCCc2c1cncc2N1Cc2cc(Cl)ccc2C1=O | 9 | – |
| 7.05 | 4.99 | < 3.5 | 44.9 | – | – | CCC(=O)N[C@@H]1CCCc2c1cncc2N1C(=O)c2ccc(Cl)cc2[C@H]1CC | 114 | – |
| 8.10 | – | – | – | 8.40 | – | C[C@@H](NS(C)(=O)=O)c1cncc(N2C(=O)c3ccc(Cl)cc3C2(C)C)c1 | 71 | 93 |
| 7.85 | – | – | – | – | – | Cc1ccncc1C(=O)N1CC2(C1)CN(c1cncc(N3C(=O)c4ccc(Cl)cc4C3(C)C)c1)C2 | 1870 | – |
| 7.04 | – | – | – | – | – | CCS(=O)(=O)NCc1cncc(N2C(=O)c3ccc(Cl)cc3C2(C)C)c1 | 31 | – |
| 5.29 | 4.40 | – | – | – | – | CC(=O)N[C@H]1CCCc2c1cncc2N1Cc2cc(Cl)ccc2C1=O | 8 | – |
| 7.64 | – | – | – | – | 3.71 | CC(=O)N1CC2(C1)CN(c1cncc(N3C(=O)c4ccc(Cl)cc4C3(C)C)c1)C2 | 640 | – |
| 6.89 | 5.29 | < 3.5 | 43.5 | – | – | CC(=O)N[C@@H]1CCCc2c1cncc2N1C(=O)c2ccc(Cl)cc2[C@H]1C | 40 | – |
| 6.92 | 5.48 | < 3.5 | – | – | < 20.2 | CCC(=O)N[C@@H]1CCCc2c1cncc2N1CCc2cc(Cl)ccc2C1=O | – | – |
| < 5.52 | < 5.52 | – | – | – | – | Cc1cc(Cl)ccc1C(=O)N(C)c1cccnc1 | – | – |
| 6.53 | < 5.52 | – | – | – | – | O=C(Nc1cccnc1)c1ccc(Cl)cc1F | > 10 | – |
| 6.98 | 5.45 | < 3.5 | 30.9 | – | – | O=C1c2cc(F)c(Cl)cc2CCN1c1cccnc1 | 34 | – |
| 5.97 | 6.67 | – | – | – | – | O=C1c2ccc(Cl)cc2C(Cc2ccccc2)N1c1cccnc1 (stereo not given) | 0.2 | – |
